Here are results for 18 molecules from publication PMC9889102 (European journal of medicinal chemistry, 2022).

Read-outs that look alike come from different tables or passages of the source.

The conditions of series [1]: ref [25], cited from earlier work.
The target of series [2] is phosphorylated chicken gizzard smooth muscle myosin (Gallus gallus, UniProt P10587). In words: Steady-state actin-activated Mg2+ ATPase inhibition, smooth muscle myosin. The class given is biochemical. Put shortly:
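Chicken gizzard smooth muscle myosin was fully phosphorylated (checked by urea gel), never frozen, and used within 2–3 weeks. It was run at 0.2 mg/mL final with 32 μM rabbit F-actin at 30 °C in MOPS pH 7.0, 50 mM NaCl, 0.1 mM EGTA, 5 mM MgCl2, 2 mM ATP, 1 mM DTT. DMSO was 2%, with dilutions from a 25 mM stock. IC50 is the half-maximal drop in steady-state ATPase.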

A further series concerns BEAS-2B, MCF-7 and A549. The conditions noted are these: normal human cell line BEAS-2B and cancer cell lines MCF-7 and A549; ref [41]; cited from earlier work.
Series [3] deals with NM-IIB (cytokinesis in Cos-7 cells). Description: Cytokinesis inhibition in Cos-7 cells. The class given is cell-based. The conditions noted are these: 24 h, 37 °C. Put shortly:
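Cos-7 cells (4,000/well) were pre-grown 24 h, then exposed 24 h at 37 °C, 5% CO2 to test compound at 40 μM final in 1% DMSO. Controls were 1% DMSO and media (negative), plus para-aminoblebbistatin 20 μM and (−)-blebbistatin 10 μM (positive). Staining was fluorescein diacetate, Hoechst 33342 and propidium iodide for 10 min. N/C is Hoechst nuclei (excluding PI-positive) per FDA-stained cell. Triplicate wells, ≥2 experiments, ≥600 cells/well.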

For series [4], the target named is T1, fast rabbit skeletal myosin (Oryctolagus cuniculus, UniProt Q28641). Description: Steady-state actin-activated Mg2+ ATPase inhibition, skeletal myosin. The class given is biochemical. The conditions noted are these: cardiac IC50 (x) / skeletal IC50 (y). The gist of the method:
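Rabbit psoas skeletal myosin (unphosphorylated, 0.1 mg/mL final) with rabbit psoas F-actin (32 μM) at 30 °C, pH 7.0 MOPS buffer (50 mM NaCl, 0.1 mM EGTA, 5 mM MgCl2, 2 mM ATP, 1 mM DTT), 2% DMSO. IC50 taken as half-maximal reduction of steady-state rate. Selectivity is cardiac IC50 (bovine left-ventricle myosin, 0.5 mg/mL) divided by skeletal IC50.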

The conditions of series [5]: 99:1 (v/v) PBS/methanol, room temperature; ref [25]; cited from earlier work.
For series [6], the target named is T1, fast rabbit skeletal myosin. The conditions noted are these: previously reported ketimines; favoured isoform; ref [25]; cited from earlier work.

T1 sequence (Q28641 whole entry): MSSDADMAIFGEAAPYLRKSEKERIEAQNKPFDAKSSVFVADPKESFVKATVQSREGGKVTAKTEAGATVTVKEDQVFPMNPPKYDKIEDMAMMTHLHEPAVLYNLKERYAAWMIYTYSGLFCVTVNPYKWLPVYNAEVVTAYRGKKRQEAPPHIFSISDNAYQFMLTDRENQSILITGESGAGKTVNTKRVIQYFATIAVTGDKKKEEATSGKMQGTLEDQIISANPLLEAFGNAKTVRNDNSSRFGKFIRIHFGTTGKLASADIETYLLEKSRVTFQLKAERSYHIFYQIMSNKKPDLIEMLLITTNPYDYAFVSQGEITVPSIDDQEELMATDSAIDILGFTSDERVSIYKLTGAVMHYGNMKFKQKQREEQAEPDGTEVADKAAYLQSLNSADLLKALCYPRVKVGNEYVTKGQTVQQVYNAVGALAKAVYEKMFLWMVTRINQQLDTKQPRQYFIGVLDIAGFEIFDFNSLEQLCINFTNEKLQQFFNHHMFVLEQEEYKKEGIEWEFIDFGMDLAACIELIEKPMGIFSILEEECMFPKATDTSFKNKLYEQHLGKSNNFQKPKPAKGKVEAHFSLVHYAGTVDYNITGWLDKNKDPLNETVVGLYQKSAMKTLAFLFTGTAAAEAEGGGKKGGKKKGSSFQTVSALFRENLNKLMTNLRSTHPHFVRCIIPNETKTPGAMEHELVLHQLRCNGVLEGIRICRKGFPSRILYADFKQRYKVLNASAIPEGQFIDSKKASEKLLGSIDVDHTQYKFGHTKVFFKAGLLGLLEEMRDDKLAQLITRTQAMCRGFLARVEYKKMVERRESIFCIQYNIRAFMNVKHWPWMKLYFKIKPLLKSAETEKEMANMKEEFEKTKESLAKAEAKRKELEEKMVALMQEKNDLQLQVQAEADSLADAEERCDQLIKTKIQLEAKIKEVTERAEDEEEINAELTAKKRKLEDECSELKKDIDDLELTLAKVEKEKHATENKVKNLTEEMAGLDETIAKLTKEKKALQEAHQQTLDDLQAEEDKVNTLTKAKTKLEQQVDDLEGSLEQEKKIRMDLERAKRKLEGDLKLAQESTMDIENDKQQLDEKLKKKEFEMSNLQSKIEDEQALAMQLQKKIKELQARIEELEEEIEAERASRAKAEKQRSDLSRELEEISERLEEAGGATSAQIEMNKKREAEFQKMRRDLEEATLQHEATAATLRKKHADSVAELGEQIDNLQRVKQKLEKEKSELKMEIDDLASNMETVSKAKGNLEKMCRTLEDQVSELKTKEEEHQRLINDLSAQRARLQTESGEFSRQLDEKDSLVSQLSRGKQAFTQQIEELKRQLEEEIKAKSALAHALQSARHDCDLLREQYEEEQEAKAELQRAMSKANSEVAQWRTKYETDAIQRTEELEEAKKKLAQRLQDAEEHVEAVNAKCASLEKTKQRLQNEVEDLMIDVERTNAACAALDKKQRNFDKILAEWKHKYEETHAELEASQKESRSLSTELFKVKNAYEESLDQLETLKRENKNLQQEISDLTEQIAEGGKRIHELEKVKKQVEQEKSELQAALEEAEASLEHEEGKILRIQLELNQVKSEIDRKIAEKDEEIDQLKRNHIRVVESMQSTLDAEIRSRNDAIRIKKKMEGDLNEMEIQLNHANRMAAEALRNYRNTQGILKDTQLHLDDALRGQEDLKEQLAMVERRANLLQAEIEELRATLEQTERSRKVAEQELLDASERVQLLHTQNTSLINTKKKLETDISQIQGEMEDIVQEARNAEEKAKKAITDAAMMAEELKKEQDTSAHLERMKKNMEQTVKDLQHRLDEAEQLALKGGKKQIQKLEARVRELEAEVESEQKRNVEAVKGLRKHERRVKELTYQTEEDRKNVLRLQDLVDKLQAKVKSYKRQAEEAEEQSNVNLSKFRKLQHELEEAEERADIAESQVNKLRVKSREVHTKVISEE
T1 sequence (P02602 whole entry partner): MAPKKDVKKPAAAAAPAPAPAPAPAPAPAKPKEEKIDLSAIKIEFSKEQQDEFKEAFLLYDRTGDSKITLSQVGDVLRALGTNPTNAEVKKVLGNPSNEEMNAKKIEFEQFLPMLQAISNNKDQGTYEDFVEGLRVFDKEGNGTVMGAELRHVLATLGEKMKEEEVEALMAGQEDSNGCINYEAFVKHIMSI
T1 sequence (P02608 whole entry partner): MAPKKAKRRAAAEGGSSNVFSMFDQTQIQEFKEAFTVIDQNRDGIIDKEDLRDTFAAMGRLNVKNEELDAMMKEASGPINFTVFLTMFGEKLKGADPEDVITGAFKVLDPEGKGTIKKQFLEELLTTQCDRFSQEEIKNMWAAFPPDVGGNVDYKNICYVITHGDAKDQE
Chain of phosphorylated chicken gizzard smooth muscle myosin (P10587 2-1979 limits assumed): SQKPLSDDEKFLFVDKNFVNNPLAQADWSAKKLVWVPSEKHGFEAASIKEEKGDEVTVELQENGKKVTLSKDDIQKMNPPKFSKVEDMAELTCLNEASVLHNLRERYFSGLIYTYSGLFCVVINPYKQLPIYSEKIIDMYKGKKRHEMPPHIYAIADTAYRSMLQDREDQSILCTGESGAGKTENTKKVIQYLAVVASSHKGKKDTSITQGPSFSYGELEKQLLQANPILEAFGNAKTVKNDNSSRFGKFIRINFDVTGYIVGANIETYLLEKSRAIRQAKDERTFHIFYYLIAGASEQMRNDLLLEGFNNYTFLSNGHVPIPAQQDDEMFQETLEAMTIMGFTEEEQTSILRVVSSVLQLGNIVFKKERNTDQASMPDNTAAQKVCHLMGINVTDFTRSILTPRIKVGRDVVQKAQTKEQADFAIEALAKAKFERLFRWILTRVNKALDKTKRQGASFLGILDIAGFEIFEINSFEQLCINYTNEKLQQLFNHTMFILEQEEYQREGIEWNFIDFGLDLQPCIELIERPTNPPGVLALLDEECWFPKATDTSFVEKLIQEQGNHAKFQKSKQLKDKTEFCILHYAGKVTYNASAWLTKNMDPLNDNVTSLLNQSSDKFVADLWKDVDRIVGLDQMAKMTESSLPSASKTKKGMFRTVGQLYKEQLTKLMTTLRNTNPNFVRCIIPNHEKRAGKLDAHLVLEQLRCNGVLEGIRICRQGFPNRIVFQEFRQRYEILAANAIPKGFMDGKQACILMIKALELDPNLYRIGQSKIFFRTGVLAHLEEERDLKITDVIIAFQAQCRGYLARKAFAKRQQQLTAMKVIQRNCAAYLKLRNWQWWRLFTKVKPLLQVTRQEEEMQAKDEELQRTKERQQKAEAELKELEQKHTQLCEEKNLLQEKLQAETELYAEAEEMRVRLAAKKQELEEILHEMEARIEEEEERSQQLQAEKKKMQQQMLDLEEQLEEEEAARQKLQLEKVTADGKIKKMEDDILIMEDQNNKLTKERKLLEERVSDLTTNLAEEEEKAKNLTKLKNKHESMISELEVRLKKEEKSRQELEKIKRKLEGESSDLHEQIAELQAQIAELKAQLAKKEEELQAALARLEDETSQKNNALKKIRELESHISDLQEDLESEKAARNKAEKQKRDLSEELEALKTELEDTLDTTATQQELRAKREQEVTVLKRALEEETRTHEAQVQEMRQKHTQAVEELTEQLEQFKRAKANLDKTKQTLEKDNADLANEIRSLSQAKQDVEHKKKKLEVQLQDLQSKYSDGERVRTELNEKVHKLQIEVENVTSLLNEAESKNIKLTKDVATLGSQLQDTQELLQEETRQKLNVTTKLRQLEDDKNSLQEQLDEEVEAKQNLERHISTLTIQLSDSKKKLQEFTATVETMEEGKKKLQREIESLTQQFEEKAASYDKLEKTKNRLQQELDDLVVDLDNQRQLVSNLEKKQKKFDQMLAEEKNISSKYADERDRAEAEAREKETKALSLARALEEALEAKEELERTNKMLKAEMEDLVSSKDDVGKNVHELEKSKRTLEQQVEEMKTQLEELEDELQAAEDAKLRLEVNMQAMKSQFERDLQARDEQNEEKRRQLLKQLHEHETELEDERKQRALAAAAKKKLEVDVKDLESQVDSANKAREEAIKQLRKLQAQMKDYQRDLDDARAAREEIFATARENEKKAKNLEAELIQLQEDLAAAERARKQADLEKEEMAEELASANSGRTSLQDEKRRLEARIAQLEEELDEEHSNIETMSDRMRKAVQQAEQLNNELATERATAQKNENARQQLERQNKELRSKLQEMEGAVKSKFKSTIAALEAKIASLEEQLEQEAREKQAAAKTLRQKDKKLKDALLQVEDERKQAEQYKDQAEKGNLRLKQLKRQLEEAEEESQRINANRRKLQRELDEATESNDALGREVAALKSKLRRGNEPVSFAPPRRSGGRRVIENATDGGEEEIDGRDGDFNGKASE

Turning to “3-(N-butylethanimidoyl)-4-hydroxy-2H-chromen-2-one [BHC, reference compound]”, the Kinetic solubility in series [1] (nephelometry in PBS (pH 7.4) containing 2.5% DMSO) is 607 ± 2 μm.
Regarding `C/C(=N\Cc1ccccc1)c1c(O)c2ccccc2oc1=O` [Analog 2], the Kinetic solubility in series [1] (pH 7.4 PBS, 2.5% DMSO) is 100 µM.
On to `COCC/N=C(\C)c1c(O)c2ccccc2oc1=O` [Analog 5a, 4-Hydroxy-3-(N-(2-methoxyethyl)ethanimidoyl)-2H-chromen-2-one], for which, in series [2], the IC50 – broadly, the midpoint of a concentration-inhibition curve – was no less than 100 µM.
On the same count and under the same terms, the same measure for `CCOCC/N=C(\C)c1c(O)c2ccccc2oc1=O` [Analog 5b, 3-(N-(2-Ethoxyethyl)ethanimidoyl)-4-hydroxy-2H-chromen-2-one]: no less than 100 µM; for `COCCC/N=C(\C)c1c(O)c2ccccc2oc1=O` [Analog 5c, 4-Hydroxy-3-(N-(3-methoxypropyl)ethanimidoyl)-2H-chromen-2-one]: no less than 100 µM; for `CCOCCC/N=C(\C)c1c(O)c2ccccc2oc1=O` [Analog 5d, 3-(N-(3-Ethoxypropyl)ethanimidoyl)-4-hydroxy-2H-chromen-2-one]: no less than 100 µM.
The same measure, in the same setting: for `COc1cccc(C/N=C(\C)c2c(O)c3ccccc3oc2=O)c1` [Analog 6a, 4-Hydroxy-3-(N-(3-methoxybenzyl)ethanimidoyl)-2H-chromen-2-one] the value was no less than 100 µM.
Consider `COc1ccc(C/N=C(\C)c2c(O)c3ccccc3oc2=O)cc1` [Analog 6b, 4-Hydroxy-3-(N-(4-methoxybenzyl)ethanimidoyl)-2H-chromen-2-one], for which, in the series on BEAS-2B, MCF-7 and A549, the Cytotoxicity result is listed as “low μM range”. This molecule also registered an IC50 in series [2] of no less than 100 µM. In series [3] (40 μM), the “Inhibition of cytokinesis (nuclei to cell ratio, N/C)” value is “did not inhibit cytokinesis”.
In series [2], `CCOCCC/N=C/c1c(O)c2ccccc2oc1=O` [Analog 8a, 3-(N-(3-Ethoxypropyl)methanimidoyl)-4-hydroxy-2H-chromen-2-one] registered an IC50 of no less than 100 µM.
As to `COc1ccc(COCCC/N=C(\C)c2c(O)c3ccccc3oc2=O)cc1` [Analog 13b], the Selectivity x/y in series [4] was no less than 2.0. The IC50 in series [2] is no less than 100 µM.
In turn, `C/C(=N\CCCOCc1ccc2c(c1)OCO2)c1c(O)c2ccccc2oc1=O` [Analog 13c] gave an IC50 in series [2] of no less than 100 µM. In series [3] (40 μM), the “Inhibition of cytokinesis (nuclei to cell ratio, N/C)” value was “no cytokinesis inhibition”.
In turn, `CCCCN(CCC/N=C(\C)c1c(O)c2ccccc2oc1=O)Cc1cccc(OC)c1` [Analog 19, 3-(N-(N’-Butyl-N’−3-methoxybenzyl-3-aminopropyl)ethanimidoyl)-4-hydroxy-2H-chromen-2-one] yielded an IC50 in series [2] of no less than 100 µM.
The same measure, in the same setting: for `COc1cc(/C=C/C(=O)c2c(O)c3ccccc3oc2=O)ccc1O` [Analog 20, 4-Hydroxy-3-(3-(4-hydroxy-3-methoxyphenyl)-1-oxo-2-propen-1-yl)-2H-1-Benzopyran-2-one] the value was no less than 100 µM.
Regarding `Cc1ccc2c(c1)C(=O)[C@]1(O)CCN(c3ccccc3)C1=N2` [Blebbistatin, blebbistatin, reference compound], in series [3] (positive control, 10 μM), the “Inhibition of cytokinesis (nuclei to cell ratio, N/C)” value was “inhibited cytokinesis”.
Take `C/C(=N\Cc1ccncc1)c1c(O)c2ccccc2oc1=O` [JB031]: in series [5], the half-life for hydrolysis is 84 ± 12 h.
As for `C/C(=N\Cc1ccc(C)cc1)c1c(O)c2ccccc2oc1=O` [JB060], in series [6], the “Selectivity (cardiac vs. skeletal myosin inhibition)” value was “skeletal-selective”.
For `C/C(=N\Cc1cccc(C)c1)c1c(O)c2ccccc2oc1=O` [JB069], the “Selectivity (cardiac vs. skeletal myosin inhibition)” value in series [6] is “cardiac-selective”.
As for `Cc1ccc2c(c1)C(=O)[C@]1(O)CCN(c3ccc(N)cc3)C1=N2` [para-aminoblebbistatin, reference compound], in series [3] (positive control, 20 μM), the “Inhibition of cytokinesis (nuclei to cell ratio, N/C)” value is “inhibited cytokinesis”.
